Measured values: the M2OR odorant receptor database
Where a chain is given by its changes, count along the chain named.

How the values were obtained:
Conditions in all cases: stereoisomer not certain
OR3A1 (Homo sapiens) = target: T1, OR3A1 (Homo sapiens) (UniProt P47881)
T1 sequence (whole entry): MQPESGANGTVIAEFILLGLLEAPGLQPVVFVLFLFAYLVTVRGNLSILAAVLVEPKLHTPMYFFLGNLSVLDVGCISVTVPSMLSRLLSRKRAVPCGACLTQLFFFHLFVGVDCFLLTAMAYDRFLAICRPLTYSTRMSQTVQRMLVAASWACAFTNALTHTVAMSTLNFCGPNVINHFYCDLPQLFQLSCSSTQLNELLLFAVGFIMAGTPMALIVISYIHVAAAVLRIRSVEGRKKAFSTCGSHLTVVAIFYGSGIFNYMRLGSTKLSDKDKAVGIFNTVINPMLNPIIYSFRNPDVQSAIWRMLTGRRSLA
Summary of the method: (§1)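 Assay methods differ from source to source, frequently being transient luciferase assays in mammalian cell lines. For each receptor–molecule pair, the label responsive (active) applies when the original authors judged the measured signal statistically different from baseline, and non-responsive (inactive) applies otherwise.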

OR2W3 (Homo sapiens) = target: T2, OR2W3 (Homo sapiens) (UniProt Q7Z3T1)
T2 sequence (whole entry): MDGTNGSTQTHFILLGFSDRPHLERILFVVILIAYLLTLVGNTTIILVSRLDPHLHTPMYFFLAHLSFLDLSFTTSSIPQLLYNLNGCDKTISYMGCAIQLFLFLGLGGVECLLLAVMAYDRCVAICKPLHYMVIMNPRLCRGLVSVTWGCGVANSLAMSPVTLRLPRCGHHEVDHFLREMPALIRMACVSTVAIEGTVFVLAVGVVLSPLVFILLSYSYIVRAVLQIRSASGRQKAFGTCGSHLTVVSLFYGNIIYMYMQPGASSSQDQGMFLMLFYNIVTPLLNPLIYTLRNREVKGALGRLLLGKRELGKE
Summary of the method: as §1

OR2W5P (Homo sapiens) = target: T3, OR2W5P (Homo sapiens) (UniProt A6NFC9)
T3 sequence (whole entry): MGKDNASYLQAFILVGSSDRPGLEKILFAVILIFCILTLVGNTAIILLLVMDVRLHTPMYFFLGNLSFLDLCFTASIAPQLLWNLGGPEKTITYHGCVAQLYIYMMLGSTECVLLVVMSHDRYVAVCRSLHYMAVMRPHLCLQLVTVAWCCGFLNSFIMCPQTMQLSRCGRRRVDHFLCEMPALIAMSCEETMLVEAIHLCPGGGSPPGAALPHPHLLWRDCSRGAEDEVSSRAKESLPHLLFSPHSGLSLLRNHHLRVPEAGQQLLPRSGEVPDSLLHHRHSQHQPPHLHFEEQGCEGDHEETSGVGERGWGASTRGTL
Summary of the method: as §1

OR2Y1 (Homo sapiens) = target: T4, OR2Y1 (Homo sapiens) (UniProt Q8NGV0)
T4 sequence (whole entry): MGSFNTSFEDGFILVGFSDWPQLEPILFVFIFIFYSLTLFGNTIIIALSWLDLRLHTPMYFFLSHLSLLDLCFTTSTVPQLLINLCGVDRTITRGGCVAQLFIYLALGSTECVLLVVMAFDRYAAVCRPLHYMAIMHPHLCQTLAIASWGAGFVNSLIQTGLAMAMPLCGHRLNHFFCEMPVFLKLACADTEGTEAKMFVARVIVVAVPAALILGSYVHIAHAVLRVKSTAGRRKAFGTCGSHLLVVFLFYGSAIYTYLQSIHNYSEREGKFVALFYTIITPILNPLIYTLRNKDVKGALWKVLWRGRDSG
Summary of the method: as §1

OR2Y1 = system: T5, OR2Y1
T5 sequence (whole entry): T4 sequence (whole entry) with V200L
Summary of the method: as §1

OR2Z1 (Homo sapiens) = target: T6, OR2Z1 (Homo sapiens) (UniProt Q8NG97)
T6 sequence (whole entry): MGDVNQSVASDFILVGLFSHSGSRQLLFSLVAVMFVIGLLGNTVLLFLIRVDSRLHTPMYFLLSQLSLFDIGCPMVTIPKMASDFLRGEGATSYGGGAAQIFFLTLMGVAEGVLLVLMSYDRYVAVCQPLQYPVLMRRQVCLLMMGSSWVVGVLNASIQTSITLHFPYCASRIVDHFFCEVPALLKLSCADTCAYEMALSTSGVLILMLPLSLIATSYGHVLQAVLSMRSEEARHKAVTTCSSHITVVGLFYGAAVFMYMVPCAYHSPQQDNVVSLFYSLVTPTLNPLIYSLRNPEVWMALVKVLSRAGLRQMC
Summary of the method: as §1

OR3A1 = system: T7, OR3A1
T7 sequence (whole entry): T1 sequence (whole entry) with R125Q
Summary of the method: as §1

OR3A2 (Homo sapiens) = target: T8, OR3A2 (Homo sapiens) (UniProt P47893)
T8 sequence (whole entry): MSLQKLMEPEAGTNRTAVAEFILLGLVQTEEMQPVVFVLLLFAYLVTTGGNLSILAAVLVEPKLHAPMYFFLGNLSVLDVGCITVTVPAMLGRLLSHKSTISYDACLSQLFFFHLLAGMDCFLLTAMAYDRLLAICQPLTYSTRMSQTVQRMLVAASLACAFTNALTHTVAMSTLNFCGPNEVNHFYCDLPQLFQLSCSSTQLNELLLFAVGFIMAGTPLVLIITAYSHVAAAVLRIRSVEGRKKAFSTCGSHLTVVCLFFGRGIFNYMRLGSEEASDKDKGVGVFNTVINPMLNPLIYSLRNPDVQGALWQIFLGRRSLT
Summary of the method: as §1

OR3A2 R317K = system: T9, OR3A2 R317K
T9 sequence (whole entry): T8 sequence (whole entry) with R317K
Summary of the method: as §1

OR3A3 (Homo sapiens) = target: T10, OR3A3 (Homo sapiens) (UniProt P47888)
T10 sequence (whole entry): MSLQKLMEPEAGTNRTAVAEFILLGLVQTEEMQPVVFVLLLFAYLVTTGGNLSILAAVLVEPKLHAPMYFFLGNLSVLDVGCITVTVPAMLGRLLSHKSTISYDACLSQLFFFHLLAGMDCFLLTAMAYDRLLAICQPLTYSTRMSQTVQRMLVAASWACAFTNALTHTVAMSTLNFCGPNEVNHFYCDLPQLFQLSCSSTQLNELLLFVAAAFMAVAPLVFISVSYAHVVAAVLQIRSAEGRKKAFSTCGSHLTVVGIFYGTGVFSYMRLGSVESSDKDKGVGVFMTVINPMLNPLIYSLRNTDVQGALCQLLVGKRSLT
Summary of the method: as §1

Measured: odorant receptor agonist call

CC(CC=O)c1ccccc1 (centres undefined)
active: OR3A1 (Homo sapiens)

CC1=CC(=O)CC(C(C)C)C1 (centres undefined)
active: OR3A1 (Homo sapiens)

CC1=NC(C)C(C)S1 (centres undefined)
inactive: all assays above

CCCCCC(=O)C(C)C(C)=O (centres undefined)
not listed: OR2Y1 | OR3A1 | OR3A2 R317K
inactive: all other assays above

COc1ccc(CC(C)C=O)cc1 (centres undefined)
active: OR3A1 (Homo sapiens)

CC1CCCCCCCCCCCCC(=O)C1 (centres undefined)
inactive: OR2W3 (Homo sapiens) | OR2Y1 (Homo sapiens) | OR2Z1 (Homo sapiens) | OR3A1 (Homo sapiens) | OR3A2 (Homo sapiens) | OR3A3 (Homo sapiens)

OCCc1ccccc1
inactive: OR3A1 (Homo sapiens)

CCC(S)C(C)CO (centres undefined)
not listed: OR2Y1 | OR3A1 | OR3A2 R317K
inactive: all other assays above

CC1=C(O)C(=O)OC1C (centres undefined)
inactive: all assays above

CCCC(S)CCOC(C)=O (centres undefined)
inactive: all assays above

CCCCCCCC(=O)OCCCCCC
inactive: OR3A1 (Homo sapiens)

CC(=O)c1c(C)c([N+](=O)[O-])c(C(C)(C)C)c([N+](=O)[O-])c1C
inactive: OR2W3 (Homo sapiens) | OR2Y1 (Homo sapiens) | OR2Z1 (Homo sapiens) | OR3A1 (Homo sapiens) | OR3A2 (Homo sapiens) | OR3A3 (Homo sapiens)

CC(CC=O)CCc1ccccc1 (centres undefined)
active: OR3A1 (Homo sapiens)

CC1=C(O)C(=O)C(C)O1 (centres undefined)
inactive: all assays above

Cc1ccc(CC(C)C=O)cc1 (centres undefined)
active: OR3A1 (Homo sapiens)

CCCCC(S)C(C)CO (centres undefined)
not listed: OR2Y1 | OR3A1 | OR3A2 R317K
inactive: all other assays above

CCC1OC(C)=C(O)C1=O (centres undefined)
inactive: all assays above

OCC=Cc1ccccc1
inactive: OR3A1 (Homo sapiens)

CCCCCC(S)C(C)CO (centres undefined)
not listed: OR2Y1 | OR3A1 | OR3A2 R317K
inactive: all other assays above

CC(C=O)Cc1ccccc1 (centres undefined)
active: OR3A1 (Homo sapiens)

CCCCCCCC(=O)OC
inactive: OR2W3 (Homo sapiens)

O=CCCc1ccccc1
inactive: OR3A1 (Homo sapiens)

CC(C=O)=Cc1ccccc1
inactive: OR3A1 (Homo sapiens)

CCC(O)c1ccccc1 (centres undefined)
inactive: OR3A1 (Homo sapiens)

CC(CO)CS (centres undefined)
not listed: OR2Y1 | OR3A1 | OR3A2 R317K
inactive: all other assays above

Cc1cnc(C)c(C)n1
inactive: all assays above

CC(C)CC=O
inactive: OR3A1 (Homo sapiens)

CC(=O)OCc1ccc2c(c1)OCO2
inactive: OR3A1 (Homo sapiens)

CCC1OC(=O)C(O)=C1C (centres undefined)
inactive: all assays above

COc1ccc(COC=O)cc1
inactive: OR3A1 (Homo sapiens)

CCCCCCC=CCCC=O
inactive: all assays above

CCCCCC1=C(C)CCC1=O
active: OR3A1 (Homo sapiens)

CCCCCCCCCCCCCCCCCC(=O)OCC
inactive: OR2W3 (Homo sapiens)

CC(=O)CCc1ccc(O)cc1
inactive: OR3A1 (Homo sapiens)

CCCCCCCCCC(C)C=O (centres undefined)
inactive: OR3A1 (Homo sapiens)

CC(C=O)Cc1ccc(C(C)(C)C)cc1 (centres undefined)
active: OR3A1 (Homo sapiens)
inactive: OR2W3 (Homo sapiens)
